Results reported in ChEMBL document CHEMBL3739268, “Structure activity relationships of 4-hydroxy-2-pyridones: A novel class of antituberculosis agents” (Eur J Med Chem, 2015).
In brackets after ≈: the same amount, converted by molar mass.

Tests used:
[1] = test system: Mycobacterium tuberculosis; test: Antituberculosis activity against Mycobacterium tuberculosis H37Rv ATCC 27294 after 5 days; assay type: functional; conditions: H37Rv ATCC 27294, 120 h
[2] = Solubility of the compound at pH 6.8 after 24 hrs by shake flask method; assay type: physicochemical; conditions: buffer
Outline: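 High-throughput equilibrium shake-flask method. DMSO stock evaporated in filter vials, aqueous buffer added, shaken 24 h on an orbital shaker, then filtered with 30 min further shaking. Filtrate analysed by HPLC.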

[3] = AUC in mouse at 25 mg/kg, po; assay type: ADME, organism-based; conditions: in vivo
Outline: (§1)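 Plasma sampled at 0.08–24 h, three mice per time point. Plasma extracted with acetonitrile/methanol/acetic acid and quantified by LC/MS/MS (LLOQ 1–3 ng/mL).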

[4] = Volume of distribution at steady state in mouse at 5 mg/kg, iv; assay type: ADME, organism-based; conditions: in vivo, read-out: Vdss
Outline: (§2)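 Mice dosed i.v. at 5 mg/kg (1 mg/mL in 20% 1,2-propanediol, 10% solutol HS15, pH 7.0 buffer). Plasma sampled at 0.02, 0.25, 0.75, 1.5, 3, 8 and 24 h, three mice per time point. Analysed by LC/MS/MS with warfarin as internal standard. Noncompartmental analysis of mean concentration–time profiles.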

[5] = Cytotoxicity against human HepG2 cells; assay type: cell-based
[6] = test system: Mycobacterium tuberculosis; test: Antituberculosis activity against Mycobacterium tuberculosis H37Rv infected in mouse assessed as log reduction of CFU in spleen at 30 mg/kg qd for 7 days in a week for 4 weeks; assay type: functional
Outline: (§3)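 Mice infected intranasally with 10³ H37Rv bacilli on day 0; from one week post-infection dosed orally daily, 7 days/week for 4 weeks, in MEPC vehicle (Capmul MCM, Cremophor-RH40, ethanol, 50 mM phosphate pH 6.8). Bacterial load in spleen estimated as log CFU by serial-dilution plating on 7H11 agar; ethambutol positive control.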

[7] = Oral bioavailability in mouse at 25 mg/kg; assay type: ADME, organism-based; conditions: in vivo
[8] = Tmax in mouse at 25 mg/kg, po; assay type: ADME, organism-based; conditions: in vivo; outline: as §1
[9] = Intrinsic clearance in human liver microsomes; assay type: ADME; conditions: read-out: CLH
Outline: (§4)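 Compound depletion in human, mouse or rat liver microsomes, quantified by LC/MS/MS. In vitro half-life and hepatic extraction ratio measured, and metabolic clearance predicted from these.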

[10] = test system: Mycobacterium tuberculosis; test: Antituberculosis activity against Mycobacterium tuberculosis H37Rv infected in mouse assessed as log reduction of CFU in lung at 30 mg/kg qd for 7 days in a week for 4 weeks; assay type: functional
Outline: (§5)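 Acute model: mice infected intranasally day 0 with 10³ H37Rv bacilli; oral dosing began one week post-infection, daily 7 days/week (3 or 4 weeks). Oral vehicle was 0.5% Tween 80/0.5% methyl cellulose for the 3-week study and MEPC (Capmul MCM/Cremophor-RH40/ethanol/pH 6.8 phosphate buffer) for the 4-week study. Lungs homogenized, serial-dilution plated on 7H11 agar for CFU; ethambutol positive control.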

[11] = Cmax in mouse at 25 mg/kg, po; assay type: ADME, organism-based; set-up: dose 25 mg/kg, route oral; conditions: in vivo; outline: as §1
[12] = test system: Mycobacterium tuberculosis; test: Antituberculosis activity against Mycobacterium tuberculosis H37Rv infected in mouse assessed as log reduction of CFU in lung at 100 mg/kg qd for 7 days in a week for 4 weeks; assay type: functional; outline: as §5
[13] = Inhibition of Mycobacterium tuberculosis InhA
[14] = test system: Mycobacterium tuberculosis; test: Antituberculosis activity against Mycobacterium tuberculosis H37Rv infected in mouse assessed as log reduction of CFU in spleen at 100 mg/kg qd for 7 days in a week for 4 weeks; assay type: functional; outline: as §3
[15] = Terminal half life in mouse at 5 mg/kg, iv; assay type: ADME, organism-based; conditions: in vivo, read-out: beta t1/2 (converted); outline: as §2
[16] = Intrinsic clearance in mouse liver microsomes; assay type: ADME; conditions: read-out: CLH; outline: as §4
[17] = Plasma clearance in mouse at 5 mg/kg, iv; assay type: ADME, organism-based; outline: as §2
[18] = test system: Mycobacterium tuberculosis; test: Antituberculosis activity against Mycobacterium tuberculosis H37Rv infected in mouse assessed as log reduction of CFU in lung at 150 mg/kg qd for 7 days in a week for 3 weeks; assay type: functional; outline: as §5
[19] = Intrinsic clearance in rat liver microsomes; assay type: ADME; conditions: read-out: CLH; outline: as §4
Cytochrome P450 3A4 = Cytochrome P450 3A4 (Homo sapiens, UniProt P08684); test: Inhibition of CYP3A4 (unknown origin); assay type: ADME
Cytochrome P450 2D6 = Cytochrome P450 2D6 (Homo sapiens, UniProt P10635); test: Inhibition of CYP2D6 (unknown origin); assay type: ADME
Cytochrome P450 2C9 = Cytochrome P450 2C9 (Homo sapiens, UniProt P11712); test: Inhibition of CYP2C9 (unknown origin); assay type: ADME
Mus musculus [20] = test: Oral bioavailability in mouse at 50 mg/kg; assay type: ADME, organism-based; conditions: in vivo
[21] = Tmax in mouse at 50 mg/kg, po; assay type: ADME, organism-based; conditions: in vivo
[22] = Cmax in mouse at 50 mg/kg, po; assay type: ADME, organism-based; set-up: dose 50 mg/kg, route oral; conditions: in vivo
Mus musculus [23] = test: AUC in mouse at 50 mg/kg, po; assay type: ADME, organism-based; conditions: in vivo

Sequence of Cytochrome P450 3A4 (P08684 whole entry): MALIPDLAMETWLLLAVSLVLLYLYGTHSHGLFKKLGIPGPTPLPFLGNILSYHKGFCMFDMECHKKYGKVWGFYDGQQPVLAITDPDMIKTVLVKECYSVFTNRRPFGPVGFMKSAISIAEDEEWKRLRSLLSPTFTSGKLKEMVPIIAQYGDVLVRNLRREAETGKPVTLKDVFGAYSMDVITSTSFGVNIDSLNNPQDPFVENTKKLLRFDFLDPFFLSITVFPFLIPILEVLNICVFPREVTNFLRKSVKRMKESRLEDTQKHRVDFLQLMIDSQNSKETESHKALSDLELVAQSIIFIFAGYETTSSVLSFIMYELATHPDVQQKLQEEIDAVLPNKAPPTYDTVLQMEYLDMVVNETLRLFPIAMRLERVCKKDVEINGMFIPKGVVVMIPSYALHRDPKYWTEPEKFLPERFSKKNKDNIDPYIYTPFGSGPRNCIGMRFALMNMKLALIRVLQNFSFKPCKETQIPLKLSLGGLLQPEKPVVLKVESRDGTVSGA
Sequence of Cytochrome P450 2D6 (P10635 whole entry): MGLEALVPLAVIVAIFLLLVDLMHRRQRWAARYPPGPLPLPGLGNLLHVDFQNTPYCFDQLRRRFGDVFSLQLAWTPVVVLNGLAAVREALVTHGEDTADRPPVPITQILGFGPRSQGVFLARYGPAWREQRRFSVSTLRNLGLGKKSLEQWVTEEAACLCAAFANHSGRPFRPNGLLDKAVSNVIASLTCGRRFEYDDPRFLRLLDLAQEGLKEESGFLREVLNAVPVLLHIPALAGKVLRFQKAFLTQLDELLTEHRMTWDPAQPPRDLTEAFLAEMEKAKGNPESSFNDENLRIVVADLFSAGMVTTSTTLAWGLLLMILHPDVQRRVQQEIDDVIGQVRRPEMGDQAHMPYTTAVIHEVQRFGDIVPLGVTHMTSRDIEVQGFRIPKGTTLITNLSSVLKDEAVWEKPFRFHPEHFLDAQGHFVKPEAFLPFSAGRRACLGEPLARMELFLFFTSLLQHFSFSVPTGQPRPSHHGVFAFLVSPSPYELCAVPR
Sequence of Cytochrome P450 2C9 (P11712 whole entry): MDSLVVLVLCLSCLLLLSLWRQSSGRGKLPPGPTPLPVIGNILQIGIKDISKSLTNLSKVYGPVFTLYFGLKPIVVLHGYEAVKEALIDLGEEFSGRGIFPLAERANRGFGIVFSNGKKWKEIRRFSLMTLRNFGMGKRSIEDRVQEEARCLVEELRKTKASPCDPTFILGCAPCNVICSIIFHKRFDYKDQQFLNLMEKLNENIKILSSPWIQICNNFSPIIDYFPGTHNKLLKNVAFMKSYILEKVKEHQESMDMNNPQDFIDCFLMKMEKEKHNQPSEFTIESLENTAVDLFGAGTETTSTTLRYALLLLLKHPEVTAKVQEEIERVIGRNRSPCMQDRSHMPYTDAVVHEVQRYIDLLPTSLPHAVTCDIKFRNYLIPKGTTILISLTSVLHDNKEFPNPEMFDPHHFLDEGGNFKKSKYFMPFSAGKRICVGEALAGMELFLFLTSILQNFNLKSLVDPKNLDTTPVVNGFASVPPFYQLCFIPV

| Compound | MIC50 [1] [µM] | solubility thermodynamic at 24 h [2] [µM] | further results |
| --- | --- | --- | --- |
| NNC(=O)c1ccncc1 [ISONIAZID] | 0.33 (≈ 0.0453 µg/mL) |  |  |
| Cc1cc(O)c(-c2ccccc2)c(=O)[nH]1 | > 20 | > 1000 |  |
| CC(C)Cc1cc(O)c(-c2cccnc2)c(=O)[nH]1 | > 20 |  |  |
| COc1nc(CC(C)C)cc(O)c1-c1ccccc1 | > 20 |  |  |
| CC1(C)CCC(Cc2cc(O)c(-c3ccccc3)c(=O)[nH]2)CC1 | 0.05 (≈ 0.0156 µg/mL) | 25 (≈ 7.79 µg/mL) | AUC [3]: 65.8 µM·h; Vd [4]: 0.54 L/kg; CC50 [5]: > 20 µM; Activity [6]: 2.5 log10CFU; bioavailability [7]: 66%; Tmax [8]: 6 h; microsomal CLint [9]: 59 µL/min/mg; Activity [10]: 1 log10CFU; Cmax [11]: 13.7 µM; Activity [12]: 1.92 log10CFU; IC50 [13]: 0.57 µM; Activity [14]: 2.8 log10CFU; half-life [15]: 1.13 h; microsomal CLint [16]: 45 µL/min/mg; clearance [17]: 13.6 mL/min/kg |
| COc1cccc(-c2c(O)cc(CC(C)C)[nH]c2=O)c1 | > 20 |  |  |
| COc1ccc(-c2c(O)cc(CC(C)C)[nH]c2=O)cc1 | > 20 |  |  |
| CC(C)Cc1cc(O)c(-c2ccccc2Cl)c(=O)[nH]1 | 3.32 (≈ 0.922 µg/mL) |  |  |
| CC(C)Cc1ccc(-c2ccccc2)c(=O)[nH]1 | > 20 |  |  |
| CC(C)Cc1cc(O)c(-c2ccccc2)c(=O)n1C | 8.1 (≈ 2.08 µg/mL) |  |  |
| CC(C)Cc1cc(O)c(-c2ccccn2)c(=O)[nH]1 | > 20 |  |  |
| O=c1[nH]c(CC2CCOCC2)cc(O)c1-c1ccccc1 | 10.1 (≈ 2.88 µg/mL) | > 1000 |  |
| CC(C)Cc1cc(NCc2ccccc2)c(-c2ccccc2)c(=O)[nH]1 | > 20 |  |  |
| CC(C)Cc1cc(O)c(-c2ccccc2)c(=O)n1Cc1ccccc1 | > 20 |  |  |
| CC(C)Cc1cc(N)c(-c2ccccc2)c(=O)[nH]1 | > 20 |  |  |
| Oc1nc2ccccc2c(O)c1-c1ccccc1 | 13.2 (≈ 3.13 µg/mL) |  |  |
| CC(C)Cc1cc(O)c(Cc2ccccc2)c(=O)[nH]1 | > 20 |  |  |
| O=c1[nH]c(CC2CCCC2)cc(O)c1-c1ccccc1 | 0.92 (≈ 0.248 µg/mL) | 144 (≈ 38.8 µg/mL) |  |
| O=[N+]([O-])c1cn2c(n1)OC[C@@H](OCc1ccc(OC(F)(F)F)cc1)C2 [PRETOMANID] | 0.4 (≈ 0.144 µg/mL) |  |  |
| O=c1[nH]c(CC2CCC(F)(F)CC2)cc(O)c1-c1ccccc1 | 1.32 (≈ 0.422 µg/mL) | 104 (≈ 33.2 µg/mL) |  |
| O=c1[nH]c(Cc2ccccc2)cc(O)c1-c1ccccc1 | 1.4 (≈ 0.388 µg/mL) | 40 (≈ 11.1 µg/mL) |  |

| Compound | MIC50 [1] [µM] | solubility thermodynamic at 24 h [2] [µM] | further results |
| --- | --- | --- | --- |
| COc1cc(CC(C)C)[nH]c(=O)c1-c1ccccc1 | > 20 |  |  |
| CC(C)Cc1cc(O)c(-c2ccc(F)cc2)c(=O)[nH]1 | 6.75 (≈ 1.76 µg/mL) |  |  |
| CC(C)Cc1cc(O)c(-c2ccccc2)c(=O)[nH]1 | 1.54 (≈ 0.375 µg/mL) | 550 (≈ 134 µg/mL) | Activity [18]: 0.95 log10CFU; microsomal CLint [19]: 3.4 µL/min/mg; IC50 (Cytochrome P450 3A4): > 20 µM; Vd [4]: 0.46 L/kg; CC50 [5]: > 20 µM; IC50 (Cytochrome P450 2D6): > 20 µM; microsomal CLint [9]: 20 µL/min/mg; IC50 (Cytochrome P450 2C9): > 20 µM; IC50 [13]: 9.6 µM; half-life [15]: 1.21 h; F (Mus musculus [20]): 55%; microsomal CLint [16]: 22 µL/min/mg; Tmax [21]: 0.5 h; Cmax [22]: 13.2 µM; AUC (Mus musculus [23]): 27.18 µM·h |
| COc1nc2ccc(Br)cc2cc1[C@@H](c1ccccc1)[C@@](O)(CCN(C)C)c1cccc2ccccc12 [BEDAQUILINE] | 0.05 (≈ 0.0278 µg/mL) |  |  |
| CC(C)Cc1cc(O)c(-c2cccc(F)c2)c(=O)[nH]1 | 2.69 (≈ 0.703 µg/mL) |  |  |
| CC(C)CCc1cc(O)c(-c2ccccc2)c(=O)[nH]1 | 1.51 (≈ 0.389 µg/mL) | 128 (≈ 32.9 µg/mL) |  |
| CC(C)Cc1cc(O)c(-c2ccccc2F)c(=O)[nH]1 | 6.31 (≈ 1.65 µg/mL) |  |  |
| COc1ccccc1-c1c(O)cc(CC(C)C)[nH]c1=O | > 20 |  |  |
| CN(C)Cc1cc(O)c(-c2ccccc2)c(=O)[nH]1 | > 20 | 671 (≈ 164 µg/mL) |  |
| CC(C)Cc1cc(NS(C)(=O)=O)c(-c2ccccc2)c(=O)[nH]1 | > 20 |  |  |
| O=c1[nH]c(CC2CC2)cc(O)c1-c1ccccc1 | 4.53 (≈ 1.09 µg/mL) | 891 (≈ 215 µg/mL) |  |
| CC(C)Cc1cc(O)c(C2CCCCC2)c(=O)[nH]1 | > 20 |  |  |
| CC(C)Cc1cc(O)c(-c2ccccc2)c(=O)n1C(C)C | > 20 |  |  |
| O=c1[nH]c(CC2CCC2)cc(O)c1-c1ccccc1 | 1.19 (≈ 0.304 µg/mL) | 280 (≈ 71.5 µg/mL) |  |
| CC(C)Cc1cc(O)c(-c2ccc(Cl)cc2)c(=O)[nH]1 | > 20 |  |  |
| CC(C)Cc1cc(O)c(-c2ccccc2)c(=O)o1 | 13.8 (≈ 3.37 µg/mL) |  |  |
| O=c1[nH]c(CC2CCCCC2)cc(O)c1-c1ccccc1 | 0.16 (≈ 0.0453 µg/mL) | 24 (≈ 6.8 µg/mL) |  |
| CC(C)Cc1cc(O)c(-c2cccc(Cl)c2)c(=O)[nH]1 | 2.67 (≈ 0.742 µg/mL) |  |  |
| CC(C)Cc1cc(O)c(-c2ccncc2)c(=O)[nH]1 | > 20 |  |  |
| CC(C)Cc1nc(O)c(-c2ccccc2)c(=O)[nH]1 | > 20 |  |  |
| O=c1[nH]c(Cc2ccncc2)cc(O)c1-c1ccccc1 | 6.8 (≈ 1.89 µg/mL) | > 1000 |  |
